How the values were obtained:
Type in all cases: physicochemical
[1] = Glutathione reactivity assessed as thiol reactivity rate constant at 250 uM up to 72 hrs by HPLC-MS or NMR analysis; set-up: unit not given beside the values
Procedure, shortened: (§1)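 Fragment 250 µM mixed with 5 mM glutathione in PBS pH 7.4 containing 5% acetonitrile, with 100 µM indoprofen as internal standard. For fragments not detectable at 250 µM, levels were reversed (5 mM fragment, 250 µM GSH). Internal-standard-corrected AUCs were fitted by OLS linear regression. k_GSH = k_eff − k_deg, and t1/2 = ln2/k_GSH.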

[2] = Glutathione reactivity assessed as half life at 250 uM up to 72 hrs by HPLC-MS or NMR analysis; settings: gsh; procedure, shortened: as §1
[3] = Stability of the compound assessed as half life for degradation

K [1] | t1/2 [2] [h] | half-life [3] [h] | Compound
0.0144 | 48 | > 1 | C#CCn1ccnc1
0.116 | 6 | > 1 | Ic1ncc[nH]1
0.011 | 63 | > 1 | Brc1cncs1
6.0573 |  | > 1 | Ic1ncco1
0.7872 | 0.9 | > 1 | Ic1nccs1

Compound | K [1] | t1/2 [2] [h] | half-life [3] [h]
N#Cc1cccnc1 | 0.0176 | 41 | > 1
N#Cc1cnccn1 | 0.0314 | 22.5 | > 1
N#Cc1ccncc1 [ISONICOTINONITRILE] | 0.8837 | 0.8 | > 1
